Results on 7 compounds are retold here after ChEMBL document CHEMBL1138787, “Synthesis and evaluation of nitrofuranylamides as novel antituberculosis agents” (J Med Chem, 2004).

For series [1], the system named is Mycobacterium tuberculosis. As to the kind of experiment: Activity against Mycobacterium tuberculosis H37Ra. It counts as functional. In short, it runs like this: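 Microbroth dilution in microtiter plates. H37Ra grown in Middlebrook 7H9 to OD650 0.4-0.6, then diluted to OD650 0.01. 100 µL of cells added to serial compound dilutions and incubated 37 °C for 8 days, growth read visually. MIC90 taken as wells with >90% growth inhibition; isoniazid positive control on every plate.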

The subject of series [2] is Mycobacterium tuberculosis. As to the kind of experiment: Viable Mycobacterium tuberculosis in spleen of infected Mice after an 8-day drug treatment; Dose is 300 mg/kg. It counts as functional. In short, it runs like this: (§1)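 C57BL/6 interferon-γ gene-depleted (GKO) mice infected by low-dose aerosol. Eight daily treatments started 18 days postinfection. At day 28, lung and spleen homogenates serially diluted onto Middlebrook 7H11 agar and incubated 4 weeks at 37 °C. CFU log-transformed and reported ±SEM; one-way Dunnett multiple-comparison ANOVA, significance at 95% confidence.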

In series [3] the test system is Mycobacterium tuberculosis. Nature of the series: Viable Mycobacterium tuberculosis in lungs of infected Mice after an 8-day drug treatment; Dose is 300 mg/kg. It counts as functional, Lung. In short, it runs like this:
as §1

Series [4] deals with UDP-galactopyranose mutase (Mycobacterium tuberculosis, UniProt P9WIQ1). As to the kind of experiment: Inhibition of Mycobacterium tuberculosis UDP-galactose mutase expressed in Escherichia coli UDP-6 [3H]- Galf. Set-up: species or system H37Rv. In short, it runs like this:
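Reverse-direction radiometric Glf assay on crude soluble enzyme extract, preactivated 30 min at 37 °C in 25 mM MOPS with NADH and FAD. Each 25 µL well held MOPS pH 7.2, MgCl2, NADH, FAD, 2.3 µg protein, 20 pmol UDP-6-[3H]Galf and 1 µL DMSO. Inhibitors at 100-6.3 µM; reaction 5-20 min. Conversion read by HPLC or periodate filter-plate counting; IC50 calculated.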

A further series relates to Vero. As to the kind of experiment: Selectivity is the ratio of cytotoxicity compared to TBMIC. It counts as functional. In short, it runs like this:
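Ratio of VERO cell toxicity IC50 to M. tuberculosis H37Ra MIC. VERO monolayers were exposed to 3-fold compound dilutions for 72 h, and viability was read by tetrazolium reduction at 490 nm, with untreated and SDS-lysed cells as 0% and 100%. MIC was by microbroth dilution in 7H9 (OD650 0.01 inoculum), 37 °C for 8 days, with visual 90% growth inhibition.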

Series [5] in a line: The protein binding is expressed as percent bound as determined by VolSurf. As to conditions: read-out: Protein binding (converted). It counts as ADME.
In series [6] the test system is Mycobacterium tuberculosis. As to the kind of experiment: Viable Mycobacterium tuberculosis in spleen of infected Mice after an 8-day drug treatment; Dose is 150 mg/kg. The format is functional. In short, it runs like this:
as §1

Series [7] relates to Mycobacterium tuberculosis. Nature of the series: Viable Mycobacterium tuberculosis in lungs of infected Mice after an 8-day drug treatment; Dose is 150 mg/kg. The format is functional, Lung. In short, it runs like this:
as §1

In series [8] the test system is Mycobacterium tuberculosis. As to the kind of experiment: Viable Mycobacterium tuberculosis in spleen of infected Mice after an 8-day drug treatment; Dose is 25 mg/kg. It counts as functional. In short, it runs like this: as §1
The test system of series [9] is Mycobacterium tuberculosis. Nature of the series: Viable Mycobacterium tuberculosis in lungs of infected Mice after an 8-day drug treatment; Dose is 25 mg/kg. The format is functional, Lung. In short, it runs like this:
as §1

Molecules are shown by their SMILES. pIC50: −log10 of the molar value.

UDP-galactopyranose mutase, sequence (P9WIQ1 whole entry): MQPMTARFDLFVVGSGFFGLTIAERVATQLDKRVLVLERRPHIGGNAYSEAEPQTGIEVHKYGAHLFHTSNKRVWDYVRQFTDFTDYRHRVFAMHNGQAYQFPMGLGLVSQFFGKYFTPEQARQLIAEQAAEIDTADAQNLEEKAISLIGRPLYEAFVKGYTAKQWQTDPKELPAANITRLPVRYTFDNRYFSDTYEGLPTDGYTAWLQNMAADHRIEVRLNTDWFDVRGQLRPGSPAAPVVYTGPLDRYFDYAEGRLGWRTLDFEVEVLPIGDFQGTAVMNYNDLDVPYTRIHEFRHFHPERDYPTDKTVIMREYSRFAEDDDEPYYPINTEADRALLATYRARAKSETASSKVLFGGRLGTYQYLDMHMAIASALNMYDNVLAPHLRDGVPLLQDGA

A word on the pIC50: it is the IC50 on a negative log10 scale, so that one unit is a factor of ten. Low readings indicate a high IC50, high ones a low IC50. `O=C(Nc1cccc(Cl)c1)c1ccc([N+](=O)[O-])o1` had a TBMIC in series [1] of 0.8 µg/mL. Further, the Activity in series [2] is reported as 7.3 log CFU; in series [3], 8.3 log CFU. This compound gave a pIC50 in [4] of 4.25. For the same compound, the Selectivity index in the series with Vero was 8.6.

In turn, `O=C(Nc1cc[nH]n1)c1ccc([N+](=O)[O-])o1` displayed a TBMIC in [1] of 6.25 µg/mL. The fraction unbound in series [5] is 0.513. Besides, the pIC50 in series [4] is 3.14. Further, the Selectivity index in the series with Vero was found to be 1.2.

`COc1ccc(CNC(=O)c2ccc([N+](=O)[O-])o2)cc1OC` gave a TBMIC in series [1] of 0.2 µg/mL. The Activity is 6 log CFU in series [2] and 6.5 log CFU in series [3]. Besides, the fraction unbound in [5] was 0.363. The compound also showed a pIC50 in series [4] of 4.12. In addition, in the series on Vero, the Selectivity index came to 90.9.

`O=C(Nc1cccc(F)c1)c1ccc([N+](=O)[O-])o1`: the TBMIC in series [1] is 0.8 µg/mL. The results for the Activity in series [2] and in series [3] were 7 log CFU and 8.4 log CFU, respectively. For the same compound, the fraction unbound in series [5] was 0.334. Besides, in [4], the pIC50 is 3.95. In the series with Vero, the Selectivity index is recorded as 11.6.

Consider `COc1cccc(NC(=O)c2ccc([N+](=O)[O-])o2)c1`, for which the TBMIC in series [1] turned out to be 0.8 µg/mL. Besides, the fraction unbound in [5] is 0.364. The Activity is listed as 7.2 log CFU in series [6] and 8 log CFU in series [7]. The pIC50 in series [4] is 3.80. Further, the Selectivity index with Vero came out at 23.3.

As for `NNC(=O)c1ccncc1` [ISONIAZID], the Activity is on record as 3.2 log CFU in series [8] and 5.5 log CFU in series [9].

Take `Cc1ncc([N+](=O)[O-])n1CCO` [METRONIDAZOLE]: the Activity in series [6] is reported as 6.9 log CFU; in series [7] it was 8.5 log CFU.
